≈ marks a conversion by molar mass, not a printed value. Calls of active or inactive are those of the source. No cut-off for these calls is given here.
What was measured:
[1] = tested on: Mycolicibacterium aurum; experiment: Inhibition of FAS2 in recombinant Mycobacterium aurum expressing hsp60 promoter in fusion Escherichia coli lacZ gene assessed as increase in beta-galactosidase activity at 50 uM incubated for 12 hrs by lacZ reporter gene assay
[2] = tested on: Mycolicibacterium aurum; experiment: Inhibition of FAS2 in recombinant Mycobacterium aurum expressing Mycobacterium tuberculosis H37Rv kas operon in fusion Escherichia coli lacZ gene assessed as increase in beta-galactosidase activity at 100 uM incubated for 12 hrs by lacZ reporter gene assay
Summary of the method: (§1)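 Cells washed, sonicated in PBS pH 7.2; equal Bradford-quantified protein incubated with ONPG (4 mg/ml) 30 min at 37 °C, stopped with Na2CO3, read at 410 nm. Triplicates, experiment repeated twice; isoniazid positive control.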

[3] = tested on: Mycolicibacterium aurum; experiment: Inhibition of FAS2 in recombinant Mycobacterium aurum expressing Mycobacterium tuberculosis H37Rv kas operon in fusion Escherichia coli lacZ gene assessed as increase in beta-galactosidase activity at 50 uM incubated for 12 hrs by lacZ reporter gene assay; summary of the method: as §1
[4] = tested on: Mycolicibacterium aurum; experiment: Growth inhibition of Mycobacterium aurum expressing Mycobacterium tuberculosis H37Rv kas operon in fusion Escherichia coli lacZ gene at 50 uM incubated for 12 hrs; type: functional; conditions: read-out: GI
[5] = tested on: Mycolicibacterium aurum; experiment: Inhibition of FAS2 in recombinant Mycobacterium aurum expressing hsp60 promoter in fusion Escherichia coli lacZ gene assessed as increase in beta-galactosidase activity at 100 uM incubated for 12 hrs by lacZ reporter gene assay
[6] = Toxicity against macrophages incubated for 48 hrs by resazurin dye reduction assay; type: cell-based, Macrophage
Summary of the method: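 Macrophages from subconfluent monolayers seeded ~1 × 10^6 cells/well in RPMI-1640; compounds 100 to 12.5 µM, 48 h at 37 °C, 5% CO2; resazurin added for 4 h, fluorescence 535/590 nm read against untreated wells as % viability; CC50 taken from viability-versus-concentration plot; triplicates.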

[7] = tested on: Mycolicibacterium aurum; experiment: Growth inhibition of Mycobacterium aurum expressing Mycobacterium tuberculosis H37Rv kas operon in fusion Escherichia coli lacZ gene at 100 uM incubated for 12 hrs; type: functional; conditions: read-out: GI
[8] = molecular target: Serine/threonine-protein kinase PknG (Mycobacterium tuberculosis) (UniProt P9WI73); experiment: Inhibition of Mycobacterium tuberculosis recombinant PKnG expressed in Escherichia coli BL21 (DE3) cells using myelin basic protein substrate at 6.25 uM by luciferase activity based ADP-Glo-luminescent kinase assay
Chain of Serine/threonine-protein kinase PknG (Mycobacterium tuberculosis) (P9WI73 whole entry): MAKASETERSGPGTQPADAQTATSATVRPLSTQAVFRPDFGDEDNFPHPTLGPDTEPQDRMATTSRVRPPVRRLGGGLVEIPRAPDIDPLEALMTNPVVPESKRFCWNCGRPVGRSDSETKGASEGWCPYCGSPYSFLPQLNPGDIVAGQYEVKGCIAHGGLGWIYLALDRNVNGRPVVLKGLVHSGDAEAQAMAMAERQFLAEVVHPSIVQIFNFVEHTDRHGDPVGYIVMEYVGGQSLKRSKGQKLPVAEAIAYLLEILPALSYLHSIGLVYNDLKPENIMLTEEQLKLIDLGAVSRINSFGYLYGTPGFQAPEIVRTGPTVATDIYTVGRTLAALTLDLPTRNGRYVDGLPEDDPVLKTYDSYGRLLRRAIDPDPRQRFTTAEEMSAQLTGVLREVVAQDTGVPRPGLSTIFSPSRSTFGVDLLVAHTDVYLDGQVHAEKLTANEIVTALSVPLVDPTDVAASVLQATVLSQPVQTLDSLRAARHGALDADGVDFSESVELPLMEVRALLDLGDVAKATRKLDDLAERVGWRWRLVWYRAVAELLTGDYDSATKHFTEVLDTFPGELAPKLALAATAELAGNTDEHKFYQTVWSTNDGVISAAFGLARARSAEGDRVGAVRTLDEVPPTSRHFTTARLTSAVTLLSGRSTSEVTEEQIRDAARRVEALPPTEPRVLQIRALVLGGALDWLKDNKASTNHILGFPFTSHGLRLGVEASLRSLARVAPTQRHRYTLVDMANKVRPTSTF
Summary of the method: (§2)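 6-His-PknG from M. tuberculosis genomic DNA cloned into pTriEx4, expressed in E. coli with 0.8 mM IPTG 4 h at 37 °C, purified by Ni2+-NTA then size exclusion. Compounds dissolved in DMSO; assayed with myelin basic protein substrate; ADP formed measured by ADP-Glo luminescence; AX20017 positive control; dose-response series.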

[9] = tested on: Mycobacterium tuberculosis; experiment: Growth inhibition of Mycobacterium tuberculosis H37Rv; type: functional
[10] = molecular target: Serine/threonine-protein kinase PknG (Mycobacterium tuberculosis) (UniProt P9WI73); experiment: Inhibition of Mycobacterium tuberculosis recombinant PKnG expressed in Escherichia coli BL21 (DE3) cells using myelin basic protein substrate at 12.5 uM by luciferase activity based ADP-Glo-luminescent kinase assay; summary of the method: as §2
[11] = molecular target: Serine/threonine-protein kinase PknG (Mycobacterium tuberculosis) (UniProt P9WI73); experiment: Inhibition of Mycobacterium tuberculosis recombinant PKnG expressed in Escherichia coli BL21 (DE3) cells using myelin basic protein substrate at 100 uM by luciferase activity based ADP-Glo-luminescent kinase assay; summary of the method: as §2
[12] = molecular target: Serine/threonine-protein kinase PknG (Mycobacterium tuberculosis) (UniProt P9WI73); experiment: Inhibition of Mycobacterium tuberculosis recombinant PKnG expressed in Escherichia coli BL21 (DE3) cells using myelin basic protein substrate at 25 uM by luciferase activity based ADP-Glo-luminescent kinase assay; summary of the method: as §2
[13] = molecular target: Serine/threonine-protein kinase PknG (Mycobacterium tuberculosis) (UniProt P9WI73); experiment: Inhibition of Mycobacterium tuberculosis recombinant PKnG expressed in Escherichia coli BL21 (DE3) cells using myelin basic protein substrate at 3.125 uM by luciferase activity based ADP-Glo-luminescent kinase assay; summary of the method: as §2
[14] = molecular target: Serine/threonine-protein kinase PknG (Mycobacterium tuberculosis) (UniProt P9WI73); experiment: Inhibition of Mycobacterium tuberculosis recombinant PKnG expressed in Escherichia coli BL21 (DE3) cells using myelin basic protein substrate at 50 uM by luciferase activity based ADP-Glo-luminescent kinase assay; summary of the method: as §2

SMILES	inhibition [1]	inhibition [2]	inhibition [3]	inhibition of growth at 50 µM [4] [%]	inhibition [5]	CC50 at 48 h [6] [µM]	inhibition of growth at 100 µM [7] [%]	inhibition [8] [%]	MIC [9] [µg/mL]	inhibition [10] [%]	inhibition [11] [%]	inhibition [12] [%]	inhibition [13] [%]	inhibition [14] [%]
O=C(/C=C/c1c(F)cccc1Cl)c1ccc(OCc2cn(Cc3ccc(Br)cc3)nn2)cc1O	inactive	Active	Active	53.1	inactive	65.8	83							
CCCCCCn1cc(COc2ccc(-c3cc(-c4ccccc4)nc(N)n3)c(O)c2)nn1								0	50 (≈ 112 µM)	0	23	0	0	13
CCCCCCn1cc(COc2ccc(C(=O)/C=C/c3c(F)cccc3Cl)c(O)c2)nn1	inactive	Active	Active	71.6	inactive	> 100	79.1							
O=C(/C=C/c1ccccc1)c1ccc(OCc2cn(Cc3ccccc3)nn2)cc1O	inactive	Active	Active	49.9	inactive	80	88							
CC(C)c1ccc(C2CC(=O)c3ccc(OCc4cn(Cc5ccccc5)nn4)cc3O2)cc1 (centres undefined)	inactive	Active	Active	54.7	inactive	23.8	79.3							
CCCCCCn1cc(COc2ccc3c(c2)OC(c2ccc(OC)cc2)CC3=O)nn1 (centres undefined)	inactive	Active	Active	55.9	inactive	57.5	65.7							
O=C(/C=C/c1ccccc1)c1ccc(OCc2cn(Cc3ccc(Br)cc3)nn2)cc1O	inactive	Active	Active	53.8	inactive	71.7	85.3							
